Assays:
Junin virus [1] = test: Antiviral activity against Junin virus IV4454 infected in african green monkey Vero cells assessed as reduction in virus yield after 48 hrs by plaque assay; format: functional, organism-based; details: Mammarenavirus juninense
[2] = (§1) Cytotoxicity against african green monkey Vero cells after 48 hrs by MTT assay; format: cell-based, Chlorocebus sabaeus; details: chlorocebus sabaeus, Vero cells
Procedure, shortened: (§2)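 Confluent Vero cultures were exposed to a range of compound concentrations, three wells per concentration, for 48 h at 37 °C. Viability was read by MTT at 595 nm. CC₅₀ is the concentration reducing MTT signal by 50% versus untreated controls. Mean of three determinations.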

[3] = Selectivity index, ratio of CC50 for african green monkey Vero cells to EC50 for Junin virus IV4454 infected in african green monkey Vero cells; format: toxicity, cell-based; details: read-out: Selectivity Index
Junin virus [4] = test: Antiviral activity against Junin virus IV4454 infected in african green monkey Vero cells assessed as reduction in virus yield at 50 to 200 uM treated for 1.5 hrs before viral infection measured by plaque assay relative to control; format: functional, Mammarenavirus juninense
Junin virus [5] = test: Antiviral activity against Junin virus IV4454 infected in african green monkey Vero cells assessed as reduction in virus yield treated for 1.5 hrs before viral infection measured by plaque assay relative to control; format: functional, organism-based; details: Mammarenavirus juninense
Vero = test: as §1; format: cell-based, Chlorocebus sabaeus; details: Chlorocebus sabaeus, Vero, 48 h; procedure, shortened: as §2

Row | Compound | EC50 (Junin virus [1]) [µM] | CC50 at 48 h [2] [µM] | selectivity ratio [3] | fold change (FC) (Junin virus [4]) | inhibition (Junin virus [5]) | IC50 (Vero) [µM]
1 | CC(=O)O[C@@H]1[C@H]2OC(C)(C)O[C@H]2O[C@@H]1C(=O)c1cnc2sc(C(=O)c3ccc(Br)cc3)cn12 | 5.6 | 139 | 24.8 | – | – | –
2 | CO[C@@H]1[C@H]2OC(C)(C)O[C@H]2O[C@@H]1C(=O)c1cnc2sc(C(=O)c3ccc(Cl)cc3)cn12 | 0.8 | 371 | 464 | – | – | –
3 | CC(=O)O[C@@H]1[C@H]2OC(C)(C)O[C@H]2O[C@@H]1C(=O)c1cnc2sc(C(=O)c3ccc(Cl)cc3)cn12 | 7.5 | 70 | 9.3 | – | – | –
4 | CC(=O)O[C@@H]1[C@H]2OC(C)(C)O[C@H]2O[C@@H]1C(=O)c1cnc2sc(C(=O)c3ccccc3)cn12 | 7.9 | > 400 | > 50.6 | – | – | –
5 | COC1[C@@H](C(=O)c2cnc3sc(C(=O)c4ccccc4)cn23)O[C@@H]2OC(C)(C)O[C@H]12 (single isomer, unassigned) | 18.5 | > 400 | > 21.6 | – | – | –
6 | CO[C@@H]1[C@H]2OC(C)(C)O[C@H]2O[C@@H]1C(=O)c1cn2cc(C(=O)c3ccc(F)cc3)nc2s1 | 2.9 | > 400 | > 138 | – | – | –
7 | CO[C@@H]1[C@H]2OC(C)(C)O[C@H]2O[C@@H]1C(=O)c1cn2cc(C(=O)c3ccccc3)nc2s1 | 12.3 | > 400 | > 32.5 | – | – | –
8 | CO[C@@H]1[C@H]2OC(C)(C)O[C@H]2O[C@@H]1C(=O)c1cnc2sc(C(=O)c3ccc(F)cc3)cn12 | 78.3 | > 400 | > 5.1 | – | – | –
9 | COC1[C@@H](C(=O)c2cnc3sc(C(=O)c4ccc(Br)cc4)cn23)O[C@@H]2OC(C)(C)O[C@H]12 (single isomer, unassigned) | 1.1 | 295 | 268 | 15 | Dose-dependent effect | –
10 | CC(=O)O[C@@H]1[C@H]2OC(C)(C)O[C@H]2O[C@@H]1C(=O)c1cnc2sc(C(=O)c3ccc(F)cc3)cn12 | 4.9 | > 400 | > 81.6 | – | – | –
11 | NC(=O)c1ncn([C@@H]2O[C@H](CO)[C@@H](O)[C@H]2O)n1 [RIBAVIRIN] | 18.5 | – | > 21.6 | – | – | > 400
12 | CO[C@@H]1[C@H]2OC(C)(C)O[C@H]2O[C@@H]1C(=O)c1cn2cc(C(=O)c3ccc(Br)cc3)nc2s1 | 4.3 | 351 | 81.6 | – | – | –
13 | CO[C@@H]1[C@H]2OC(C)(C)O[C@H]2O[C@@H]1C(=O)c1cn2cc(C(=O)c3ccc(Cl)cc3)nc2s1 | 11.9 | > 400 | > 33.6 | – | – | –

Reference: ChEMBL document CHEMBL1649388, “Imidazo[2,1-b]thiazole carbohydrate derivatives: Synthesis and antiviral activity against Junin virus, agent of Argentine hemorrhagic fever” (Eur J Med Chem, 2011)
